From ChEMBL document CHEMBL1671686, “Carbapenem-resistant KPC-2-producing Escherichia coli in a Tel Aviv Medical Center, 2005 to 2008” (2010)
Converted amounts (≈) assume the structure as drawn.

Columns and labels:
Format in all cases: functional
Escherichia coli [1] = assay: Antimicrobial activity against Escherichia coli isolate 339 expressing beta-lactamase KPC2, TEM and PFGE cluster 5 isolated from peritoneal fluid of patient by vitek-2 method
Escherichia coli [2] = assay: Antimicrobial activity against Escherichia coli isolate 339T expressing beta-lactamase KPC2 and PFGE cluster 5 isolated from peritoneal fluid of patient by vitek-2 method
Escherichia coli [3] = assay: Antimicrobial activity against Escherichia coli isolate 360 expressing beta-lactamase KPC2, CTX-M-15, OXA-9, TEM and PFGE cluster 1 isolated from urine of patient by vitek-2 method
Escherichia coli [4] = assay: Antimicrobial activity against Escherichia coli isolate 360T expressing beta-lactamase KPC2, OXA-9 and PFGE cluster 1 isolated from urine of patient by vitek-2 method
Escherichia coli [5] = assay: Antimicrobial activity against Escherichia coli isolate 386 expressing beta-lactamase KPC2, CTX-M-15, OXA-9, TEM and PFGE cluster 1 isolated from wound of patient by vitek-2 method
Escherichia coli [6] = assay: Antimicrobial activity against Escherichia coli isolate 386T expressing beta-lactamase KPC2, OXA-9 and PFGE cluster 1 isolated from wound of patient by vitek-2 method
Escherichia coli [7] = assay: Antimicrobial activity against Escherichia coli isolate 540 expressing beta-lactamase KPC2, TEM and PFGE cluster 4 isolated from synovial fluid of patient by vitek-2 method
Escherichia coli [8] = assay: Antimicrobial activity against Escherichia coli isolate 543 expressing beta-lactamase KPC2, CTX-M-15, TEM and PFGE cluster 4 isolated from synovial fluid of patient by vitek-2 method
Escherichia coli [9] = assay: Antimicrobial activity against Escherichia coli isolate 543T expressing beta-lactamase KPC2 and PFGE cluster 4 isolated from synovial fluid of patient by vitek-2 method
Escherichia coli [10] = assay: Antimicrobial activity against Escherichia coli isolate 544 expressing beta-lactamase KPC2, TEM and PFGE cluster 4 isolated from abscess of patient by vitek-2 method
Escherichia coli [11] = assay: Antimicrobial activity against Escherichia coli isolate 547 expressing beta-lactamase KPC2, TEM and PFGE cluster 4 isolated from blood of patient by vitek-2 method
Escherichia coli [12] = assay: Antimicrobial activity against Escherichia coli isolate 547T expressing beta-lactamase KPC2 and PFGE cluster 4 isolated from blood of patient by vitek-2 method
Escherichia coli [13] = assay: Antimicrobial activity against Escherichia coli isolate 1679 expressing beta-lactamase KPC2, SHV-12, TEM and PFGE cluster 6 isolated from peritoneal fluid of patient by vitek-2 method
Escherichia coli [14] = assay: Antimicrobial activity against Escherichia coli isolate 1679T expressing beta-lactamase KPC2, TEM and PFGE cluster 6 isolated from peritoneal fluid of patient by vitek-2 method
Escherichia coli [15] = assay: Antimicrobial activity against Escherichia coli DH10B by vitek-2 method; settings: K-12 DH10B
Outline: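 Plasmid-free recipient E. coli DH10B, used as the host for electroporation transformants, was tested for susceptibility on the automated Vitek-2 system.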

Escherichia coli [16] = assay: Antimicrobial activity against Escherichia coli isolate 157 expressing beta-lactamase KPC2, CTX-M-15, TEM and PFGE cluster 3 isolated from urine of patient by vitek-2 method
Escherichia coli [17] = assay: Antimicrobial activity against Escherichia coli isolate 157T expressing beta-lactamase KPC2 and PFGE cluster 3 isolated from urine of patient by vitek-2 method
Escherichia coli [18] = assay: Antimicrobial activity against Escherichia coli isolate 329 expressing beta-lactamase KPC2, CTX-M-2, TEM and PFGE cluster 2 isolated from blood of patient by vitek-2 method
Escherichia coli [19] = assay: Antimicrobial activity against Escherichia coli isolate 329T expressing beta-lactamase KPC2 and PFGE cluster 2 isolated from blood of patient by vitek-2 method
Escherichia coli [20] = assay: Antimicrobial activity against Escherichia coli isolate 157 expressing beta-lactamase KPC2, CTX-M-15, TEM and PFGE cluster 3 isolated from urine of patient by agar dilution method; settings: isolate 157, Urine
Outline: (§1)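 Clinical carbapenem-resistant E. coli isolates collected Feb 2005–Oct 2008. Carbapenem MICs determined by agar dilution following CLSI protocols.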

Escherichia coli [21] = assay: Antimicrobial activity against Escherichia coli isolate 157T expressing beta-lactamase KPC2 and PFGE cluster 3 isolated from urine of patient by agar dilution method
Outline: (§2)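 Transformant strains. Plasmids purified from the clinical isolates were electroporated into E. coli DH10B. Transformants were selected on LB agar with 100 μg/ml ampicillin, and colonies were PCR-screened for blaKPC before susceptibility testing.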

Escherichia coli [22] = assay: Antimicrobial activity against Escherichia coli isolate 329 expressing beta-lactamase KPC2, CTX-M-2, TEM and PFGE cluster 2 isolated from blood of patient by agar dilution method
Outline: (§3)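 Clinical carbapenem-resistant E. coli isolates from the hospital, February 2005 to October 2008. Carbapenem MICs were determined by agar dilution following CLSI protocols.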

Escherichia coli [23] = assay: Antimicrobial activity against Escherichia coli isolate 329T expressing beta-lactamase KPC2 and PFGE cluster 2 isolated from blood of patient by agar dilution method; outline: as §2
Escherichia coli [24] = assay: Antimicrobial activity against Escherichia coli isolate 339 expressing beta-lactamase KPC2, TEM and PFGE cluster 5 isolated from peritoneal fluid of patient by agar dilution method; outline: as §3
Escherichia coli [25] = assay: Antimicrobial activity against Escherichia coli isolate 339T expressing beta-lactamase KPC2 and PFGE cluster 5 isolated from peritoneal fluid of patient by agar dilution method; outline: as §2
Escherichia coli [26] = assay: Antimicrobial activity against Escherichia coli isolate 360 expressing beta-lactamase KPC2, CTX-M-15, OXA-9, TEM and PFGE cluster 1 isolated from urine of patient by agar dilution method; settings: isolate 360, Urine; outline: as §1
Escherichia coli [27] = assay: Antimicrobial activity against Escherichia coli isolate 360T expressing beta-lactamase KPC2, OXA-9 and PFGE cluster 1 isolated from urine of patient by agar dilution method; outline: as §2
Escherichia coli [28] = assay: Antimicrobial activity against Escherichia coli isolate 386 expressing beta-lactamase KPC2, CTX-M-15, OXA-9, TEM and PFGE cluster 1 isolated from wound of patient by agar dilution method; outline: as §1
Escherichia coli [29] = assay: Antimicrobial activity against Escherichia coli isolate 386T expressing beta-lactamase KPC2, OXA-9 and PFGE cluster 1 isolated from wound of patient by agar dilution method; outline: as §2
Escherichia coli [30] = assay: Antimicrobial activity against Escherichia coli isolate 540 expressing beta-lactamase KPC2, TEM and PFGE cluster 4 isolated from synovial fluid of patient by agar dilution method; outline: as §3
Escherichia coli [31] = assay: Antimicrobial activity against Escherichia coli isolate 543T expressing beta-lactamase KPC2 and PFGE cluster 4 isolated from synovial fluid of patient by agar dilution method; outline: as §2
Escherichia coli [32] = assay: Antimicrobial activity against Escherichia coli isolate 544 expressing beta-lactamase KPC2, TEM and PFGE cluster 4 isolated from abscess of patient by agar dilution method; outline: as §3
Escherichia coli [33] = assay: Antimicrobial activity against Escherichia coli isolate 547 expressing beta-lactamase KPC2, TEM and PFGE cluster 4 isolated from blood of patient by agar dilution method; outline: as §1
Escherichia coli [34] = assay: Antimicrobial activity against Escherichia coli isolate 547T expressing beta-lactamase KPC2 and PFGE cluster 4 isolated from blood of patient by agar dilution method; outline: as §2
Escherichia coli [35] = assay: Antimicrobial activity against Escherichia coli isolate 1679 expressing beta-lactamase KPC2, SHV-12, TEM and PFGE cluster 6 isolated from peritoneal fluid of patient by agar dilution method; outline: as §3
Escherichia coli [36] = assay: Antimicrobial activity against Escherichia coli isolate 1679T expressing beta-lactamase KPC2, TEM and PFGE cluster 6 isolated from peritoneal fluid of patient by agar dilution method; outline: as §2
Escherichia coli [37] = assay: Antimicrobial activity against Escherichia coli DH10B by Etest; settings: K-12 DH10B

## C[C@H]1COc2c(N3CCN(C)CC3)c(F)cc3c(=O)c(C(=O)O)cn1c23.C[C@H]1COc2c(N3CCN(C)CC3)c(F)cc3c(=O)c(C(=O)O)cn1c23.O [LEVOFLOXACIN]
Escherichia coli [1]
  MIC: > 8 µg/mL
Escherichia coli [2]
  MIC: < 0.25 µg/mL
Escherichia coli [3]; isolate 360, Urine
  MIC: > 8 µg/mL
Escherichia coli [4]
  MIC: < 0.25 µg/mL
Escherichia coli [5]
  MIC: > 8 µg/mL
Escherichia coli [6]
  MIC: < 0.25 µg/mL
Escherichia coli [7]
  MIC: > 8 µg/mL
Escherichia coli [8]
  MIC: > 8 µg/mL
Escherichia coli [9]
  MIC: < 0.25 µg/mL
Escherichia coli [10]
  MIC: > 8 µg/mL
Escherichia coli [11]
  MIC: > 8 µg/mL
Escherichia coli [12]
  MIC: < 0.25 µg/mL
Escherichia coli [13]
  MIC: > 8 µg/mL
Escherichia coli [14]
  MIC: < 0.25 µg/mL
Escherichia coli [15]
  MIC: < 0.25 µg/mL
Escherichia coli [16]; isolate 157, Urine
  MIC: > 8 µg/mL
Escherichia coli [17]
  MIC: < 0.25 µg/mL
Escherichia coli [18]
  MIC: > 8 µg/mL
Escherichia coli [19]
  MIC: < 0.25 µg/mL

## CO/N=C(\C(=O)N[C@@H]1C(=O)N2C(C(=O)O)=C(CSc3nc(=O)c(O)nn3C)CS[C@H]12)c1csc(N)n1 [CEFTRIAXONE]
Escherichia coli [1]
  MIC: > 64 µg/mL
Escherichia coli [2]
  MIC: 8 µg/mL (≈ 14.4 µM)
Escherichia coli [3]; isolate 360, Urine
  MIC: > 64 µg/mL
Escherichia coli [4]
  MIC: 8 µg/mL (≈ 14.4 µM)
Escherichia coli [5]
  MIC: > 64 µg/mL
Escherichia coli [6]
  MIC: 8 µg/mL (≈ 14.4 µM)
Escherichia coli [7]
  MIC: > 64 µg/mL
Escherichia coli [8]
  MIC: > 64 µg/mL
Escherichia coli [9]
  MIC: 16 µg/mL (≈ 28.9 µM)
Escherichia coli [10]
  MIC: 32 µg/mL (≈ 57.7 µM)
Escherichia coli [11]
  MIC: > 64 µg/mL
Escherichia coli [12]
  MIC: 8 µg/mL (≈ 14.4 µM)
Escherichia coli [13]
  MIC: 32 µg/mL (≈ 57.7 µM)
Escherichia coli [14]
  MIC: 8 µg/mL (≈ 14.4 µM)
Escherichia coli [15]
  MIC: < 0.25 µg/mL
Escherichia coli [16]; isolate 157, Urine
  MIC: > 64 µg/mL
Escherichia coli [17]
  MIC: > 64 µg/mL
Escherichia coli [18]
  MIC: > 64 µg/mL
Escherichia coli [19]
  MIC: 16 µg/mL (≈ 28.9 µM)

## O=C(O)c1cn(C2CC2)c2cc(N3CCNCC3)c(F)cc2c1=O [CIPROFLOXACIN]
Escherichia coli [15]
  MIC: < 0.25 µg/mL

## C[C@@H](O)[C@H]1C(=O)N2C(C(=O)O)=C(SCCNC=N)C[C@H]12 [IMIPENEM ANHYDROUS]
Escherichia coli [20]
  MIC: 8 µg/mL (≈ 26.7 µM)
Escherichia coli [21]
  MIC: 2 µg/mL (≈ 6.68 µM)
Escherichia coli [22]
  MIC: 8 µg/mL (≈ 26.7 µM)
Escherichia coli [23]
  MIC: 2 µg/mL (≈ 6.68 µM)
Escherichia coli [24]
  MIC: 2 µg/mL (≈ 6.68 µM)
Escherichia coli [25]
  MIC: 2 µg/mL (≈ 6.68 µM)
Escherichia coli [26]
  MIC: 4 µg/mL (≈ 13.4 µM)
Escherichia coli [27]
  MIC: 1 µg/mL (≈ 3.34 µM)
Escherichia coli [28]
  MIC: 1 µg/mL (≈ 3.34 µM)
Escherichia coli [29]
  MIC: 1 µg/mL (≈ 3.34 µM)
Escherichia coli [30]
  MIC: 4 µg/mL (≈ 13.4 µM)
Escherichia coli [31]
  MIC: 2 µg/mL (≈ 6.68 µM)
Escherichia coli [32]
  MIC: 4 µg/mL (≈ 13.4 µM)
Escherichia coli [33]
  MIC: 4 µg/mL (≈ 13.4 µM)
Escherichia coli [34]
  MIC: 1 µg/mL (≈ 3.34 µM)
Escherichia coli [35]
  MIC: 8 µg/mL (≈ 26.7 µM)
Escherichia coli [36]
  MIC: 1 µg/mL (≈ 3.34 µM)
Escherichia coli [37]
  MIC: 0.25 µg/mL (≈ 0.835 µM)

## GENTAMICIN
Escherichia coli [1]
  MIC: > 16 µg/mL
Escherichia coli [2]
  MIC: < 1 µg/mL
Escherichia coli [3]
  MIC: 2 µg/mL
Escherichia coli [4]
  MIC: 2 µg/mL
Escherichia coli [5]
  MIC: 4 µg/mL
Escherichia coli [6]
  MIC: 4 µg/mL
Escherichia coli [7]
  MIC: > 16 µg/mL
Escherichia coli [8]
  MIC: > 16 µg/mL
Escherichia coli [9]
  MIC: < 1 µg/mL
Escherichia coli [10]
  MIC: > 16 µg/mL
Escherichia coli [11]
  MIC: > 16 µg/mL
Escherichia coli [12]
  MIC: < 1 µg/mL
Escherichia coli [13]
  MIC: > 16 µg/mL
Escherichia coli [14]
  MIC: < 1 µg/mL
Escherichia coli [15]
  MIC: < 1 µg/mL
Escherichia coli [16]
  MIC: < 1 µg/mL
Escherichia coli [17]
  MIC: < 1 µg/mL
Escherichia coli [18]
  MIC: > 16 µg/mL
Escherichia coli [19]
  MIC: < 1 µg/mL
